For 18 compounds, MIC and LD50 results are on record in ChEMBL document CHEMBL2407024, “Antimicrobial activity of imidazo[1,5-a]quinoxaline derivatives with pyridinium moiety” (Eur J Med Chem, 2013).

Values after ≈ are worked out from the molar mass of the structure shown. Non-standard residues stand in square brackets, D forms with d. Residues, ends and D or L forms follow the SMILES beside them. Orn = NCCC[C@H](N)C(=O)O

The test system of series [1] is Escherichia coli. As to the kind of experiment: Antibacterial activity against Escherichia coli F-50 measured every 24 hrs for 5 days by conventional dilution method. The class given is functional. An outline of the steps: (§1)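 Broth dilution in nutrient broth, inoculum 3 × 10⁵ cfu/ml. MIC is the lowest concentration showing no growth, read visually every 24 h over 5 days. Run alongside a positive growth control and standard drug controls. Tests in duplicate, repeated twice.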

Series [2] relates to Bacillus cereus. As to the kind of experiment: Antibacterial activity against Bacillus cereus 8035 measured every 24 hrs for 5 days by conventional dilution method. In kind it is functional. Summed up: as §1
For series [3], the system named is Candida albicans. Nature of the series: Antifungal activity against Candida albicans 885-653 measured every 24 hrs for 14 days by conventional dilution method. In kind it is functional. Summed up: (§2)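 Dilution assay in Sabouraud dextrose broth, inoculum 2 × 10^3–4 cfu/ml. MIC is the lowest concentration with no visible growth after 14 days of incubation. Run alongside a positive growth control and standard drug controls. Tests in duplicate, repeated twice.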

The subject of series [4] is Staphylococcus aureus. Nature of the series: Antibacterial activity against Staphylococcus aureus 209p measured every 24 hrs for 5 days by conventional dilution method. In kind it is functional. Summed up: as §1
Series [5] relates to Aspergillus niger. Nature of the series: Antifungal activity against Aspergillus niger BKMF-1119 measured every 24 hrs for 14 days by conventional dilution method. The class given is functional. Summed up:
as §2

Series [6] relates to Trichophyton mentagrophytes. Nature of the series: Antifungal activity against Trichophyton mentagrophytes measured every 24 hrs for 14 days by conventional dilution method. In kind it is functional. Summed up: as §2
In series [7] the test system is Pseudomonas aeruginosa. As to the kind of experiment: Antibacterial activity against Pseudomonas aeruginosa 9027 measured every 24 hrs for 5 days by conventional dilution method. The class given is functional. Summed up:
as §1

Series [8] can be described thus: Acute toxicity in ip dosed mouse. The settings on record: in vivo. The class given is organism-based. An outline of the steps: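 Mice; each compound given at 5 dose levels, 10 animals per dose (n = 50 per compound). Animals observed for 72 h; toxicity expressed as average lethal dose (LD50) calculated from mortality across dose groups.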

The MIC is the lowest concentration found to suppress growth. Low readings indicate inhibition by little substance, high ones a need for much substance. Consider `CCCCCCCCCn1c(=O)c2c(-c3ccccc3)nc(-c3ccc[n+](CCCCCC)c3)n2c2ccccc21.[I-]`, for which the MIC in series [1] is greater than 500 µg/mL; in series [2], 125 µg/mL; in series [3], 25 µg/mL; in series [4] it was 62.5 µg/mL; in series [5], greater than 500 µg/mL; in series [6], greater than 500 µg/mL. Moreover, the MIC in series [7] was greater than 500 µg/mL.

Turning to `O=c1[nH]c2ccccc2n2c(-c3ccc[n+](CCCCCC[n+]4cccc(-c5nc(-c6ccccc6)c6c(=O)[nH]c7ccccc7n56)c4)c3)nc(-c3ccccc3)c12.[Br-].[Br-]`, the MIC in series [1] is greater than 500 µg/mL; in series [2], greater than 500 µg/mL; in series [3], greater than 500 µg/mL; in series [4], 500 µg/mL; in series [5] it was greater than 500 µg/mL; in series [6], greater than 500 µg/mL. In series [7], this compound displayed an MIC greater than 500 µg/mL.

As for `Cn1c(=O)c2c(-c3ccccc3)nc(-c3ccc[n+](Cc4ccccc4)c3)n2c2ccccc21.[Cl-]`, the MIC in series [1] is greater than 500 µg/mL; in series [2] it was 125 µg/mL; in series [3] it was 62.5 µg/mL; in series [4] it was 31.3 µg/mL; in series [5], greater than 500 µg/mL; in series [6], 500 µg/mL. In series [7], this compound returned an MIC greater than 500 µg/mL.

As a reminder, the LD50 is the dose at which mortality reaches 50%. `CCCCCC[n+]1cccc(-c2nc(-c3ccccc3)c3c(=O)[nH]c4ccccc4n23)c1.[Br-]`: the MIC in series [1] is greater than 500 µg/mL; in series [2], 125 µg/mL; in series [3] it was 250 µg/mL; in series [4] it was 62.5 µg/mL; in series [5], greater than 500 µg/mL; in series [6], greater than 500 µg/mL. The same compound displayed an MIC in series [7] greater than 500 µg/mL. Also, the LD50 in series [8] turned out to be 75.8 mg/kg.

Take `CCCCCCCCCCCCCCCCCCn1c(=O)c2c(-c3ccccc3)nc(-c3ccc[n+](Cc4ccccc4)c3)n2c2ccccc21.[Cl-]`: the MIC is greater than 500 µg/mL in series [1]; greater than 500 µg/mL in series [2]; greater than 500 µg/mL in series [3]; 500 µg/mL in series [4]; greater than 500 µg/mL in series [5]; greater than 500 µg/mL in series [6]. For the same compound, the MIC in series [7] was greater than 500 µg/mL.

For the compound `Cl.O=c1[nH]c2ccccc2n2c(-c3cccnc3)nc(-c3ccccc3)c12`, the MIC in series [1], in series [2], in series [3], in series [4], in series [5] and in series [6] was greater than 500 µg/mL throughout. In addition, the MIC in series [7] was greater than 500 µg/mL.

Take `O=c1c2c(-c3ccccc3)nc3n2c2ccccc2n1CCCCCCCCCCn1c(=O)c2c(-c4ccccc4)nc(n2c2ccccc21)-c1ccc[n+](c1)Cc1cccc(c1)C[n+]1cccc-3c1.[Br-].[Br-]`: the MIC in series [1] was greater than 500 µg/mL; in series [2], greater than 500 µg/mL; in series [3], 250 µg/mL; in series [4] it was 125 µg/mL; in series [5], greater than 500 µg/mL; in series [6] it was greater than 500 µg/mL. The compound further displayed an MIC in series [7] greater than 500 µg/mL.

Turning to `O=c1[nH]c2ccccc2n2c(-c3ccc[n+](CCCC[n+]4cccc(-c5nc(-c6ccccc6)c6c(=O)[nH]c7ccccc7n56)c4)c3)nc(-c3ccccc3)c12.[Br-].[Br-]`, the MIC was greater than 500 µg/mL in series [1]; greater than 500 µg/mL in series [2]; 3.9 µg/mL in series [3]; greater than 500 µg/mL in series [4]; greater than 500 µg/mL in series [5]; 250 µg/mL in series [6]. Moreover, the MIC in series [7] was greater than 500 µg/mL.

As for `CCCCCCn1c(=O)c2c(-c3ccccc3)nc(-c3ccc[n+](Cc4cccc(C[n+]5cccc(-c6nc(-c7ccccc7)c7c(=O)n(CCCCCC)c8ccccc8n67)c5)c4)c3)n2c2ccccc21.[Br-].[Br-]`, the minimum inhibitory concentration (MIC) was greater than 500 µg/mL in series [1]; 62.5 µg/mL in series [2]; 15.6 µg/mL in series [3]; 12.5 µg/mL in series [4]; greater than 500 µg/mL in series [5]; greater than 500 µg/mL in series [6]. In series [7], this compound had an MIC greater than 500 µg/mL.

For `O=c1[nH]c2ccccc2n2c(-c3ccc[n+](Cc4ccccc4)c3)nc(-c3ccccc3)c12.[Cl-]`, the MIC in series [1] was greater than 500 µg/mL; in series [2], 125 µg/mL; in series [3] it was 62.5 µg/mL; in series [4] it was 31.3 µg/mL; in series [5], greater than 500 µg/mL; in series [6], 500 µg/mL. The MIC in series [7] is greater than 500 µg/mL. In series [8], this compound came in with an LD50 of 65.7 mg/kg.

As for `CCCCCCCCCn1c(=O)c2c(-c3ccccc3)nc(-c3ccc[n+](Cc4cccc(C[n+]5cccc(-c6nc(-c7ccccc7)c7c(=O)n(CCCCCCCCC)c8ccccc8n67)c5)c4)c3)n2c2ccccc21.[Br-].[Br-]`, the MIC in series [1] was 500 µg/mL; in series [2], 15.6 µg/mL; in series [3], 7.8 µg/mL; in series [4], 3.9 µg/mL; in series [5], greater than 500 µg/mL; in series [6] it was 500 µg/mL. The compound also came in with an MIC in series [7] greater than 500 µg/mL. The LD50 in series [8] stood at 108 mg/kg.

Consider `CCCCCCn1c(=O)c2c(-c3ccccc3)nc(-c3ccc[n+](CCCCCC)c3)n2c2ccccc21.[I-]`, for which the MIC in series [1] was 250 µg/mL; in series [2] it was 62.5 µg/mL; in series [3], 15.6 µg/mL; in series [4] it was 62.5 µg/mL; in series [5] it was greater than 500 µg/mL; in series [6], greater than 500 µg/mL. In series [7], this compound had an MIC of 500 µg/mL.

Consider `CC1COc2c(N3CCN(C)CC3)c(F)cc3c(=O)c(C(=O)O)cn1c23` (stereo not given) [OFLOXACIN], for which the MIC is 1.5 µg/mL (≈ 4.15 µM) in series [2], 0.97 µg/mL (≈ 2.68 µM) in series [4] and 3.1 µg/mL (≈ 8.58 µM) in series [7].

In the case of `CCCC[n+]1cccc(-c2nc(-c3ccccc3)c3c(=O)[nH]c4ccccc4n23)c1.[I-]`, the MIC was greater than 500 µg/mL in series [1]; greater than 500 µg/mL in series [2]; greater than 500 µg/mL in series [3]; 500 µg/mL in series [4]; greater than 500 µg/mL in series [5]; greater than 500 µg/mL in series [6]. Besides, in series [7], the MIC is greater than 500 µg/mL. This compound yielded an LD50 in series [8] of 63.2 mg/kg.

Take `CCCn1c(=O)c2c(-c3ccccc3)nc(-c3ccc[n+](Cc4ccccc4)c3)n2c2ccccc21.[Cl-]`: the MIC in series [1] is greater than 500 µg/mL; in series [2], 125 µg/mL; in series [3], greater than 500 µg/mL; in series [4], 62.5 µg/mL; in series [5], greater than 500 µg/mL; in series [6], greater than 500 µg/mL. Besides, the MIC in series [7] was greater than 500 µg/mL.

Consider `Cc1nc(-c2ccc[n+](Cc3ccccc3)c2)n2c1c(=O)[nH]c1ccccc12.[Cl-]`, for which the MIC in series [1] was greater than 500 µg/mL; in series [2] it was greater than 500 µg/mL; in series [3], greater than 500 µg/mL; in series [4] it was 500 µg/mL; in series [5] it was greater than 500 µg/mL; in series [6] it was greater than 500 µg/mL. Besides, the MIC in series [7] is greater than 500 µg/mL.

In the case of `CC(C)C[C@@H]1NC(=O)[C@H](CCCN)NC(=O)[C@H](C(C)C)NC(=O)[C@@H]2CCCN2C(=O)[C@@H](Cc2ccccc2)NC(=O)[C@H](CC(C)C)NC(=O)[C@H](CCCN)NC(=O)[C@H](C(C)C)NC(=O)[C@@H]2CCCN2C(=O)[C@@H](Cc2ccccc2)NC1=O` [GRAMICIDIN S] (cyclo(L[dF]PV[Orn]L[dF]PV[Orn])), the LD50 in series [8] came out at 26 mg/kg.

As for `Cl.O=c1[nH]c2ccccc2n2c(-c3ccccn3)nc(-c3ccccc3)c12`, the MIC in series [1], in series [2], in series [3], in series [4], in series [5] and in series [6] was greater than 500 µg/mL in each case. The compound also gave an MIC in series [7] greater than 500 µg/mL.
